Results: ChEMBL document CHEMBL2057168, “(1aR,5aR)1a,3,5,5a-Tetrahydro-1H-2,3-diaza-cyclopropa[a]pentalene-4-carboxylic acid (MK-1903): a potent GPR109a agonist that lowers free fatty acids in humans” (J Med Chem, 2012)
Calls of active or inactive are those of the source. No cut-off for these calls is given here.

Tests used:
[1] = system: Rattus norvegicus; assay: Antidyslipedic activity in fasted Sprague-Dawley rat assessed as decrease in free fatty acid level at 0.01 to 100 mg/kg, po by NEFA C-free fatty acid assay; format: functional; design: scale not given: the % may be the effect or the level left; conditions: dose mg/kg 0.01-100
Procedure, shortened: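 Male Sprague-Dawley rats fasted, compound by oral gavage, serial plasma sampling after dosing for free fatty acids over a time course; vehicle-dosed control group.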

[2] = Blood clearance in mouse; format: ADME, organism-based; conditions: whole blood
Procedure, shortened: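 Pharmacokinetics across species; for mice, clearance determined in blood rather than plasma following dosing.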

[3] = Volume of distribution in mouse; format: ADME, organism-based; conditions: in vivo
[4] = Volume of distribution in Sprague-Dawley rat at 2 mg/kg, iv; format: ADME, organism-based; design: dose 2 mg/kg, route intravenous; conditions: in vivo
Procedure, shortened: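 Male Sprague–Dawley rats dosed iv at 2 mg/kg in 80% PEG400/20% phosphate buffered saline. Jugular vein blood was serially sampled over 24 h, and plasma was prepared from sodium heparin blood. Plasma was analysed by HPLC/MS/MS (LLOQ 1 ng/mL, ULOQ 2000 ng/mL).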

[5] = Terminal half life in Sprague-Dawley rat at 2 mg/kg, iv; format: ADME, organism-based; design: dose 2 mg/kg, route intravenous; conditions: in vivo, read-out: beta t1/2 (converted)
Procedure, shortened: (§1)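 Male Sprague-Dawley rats were dosed at 10 mg/kg po or 2 mg/kg iv in 80% PEG400/20% phosphate-buffered saline, fasted overnight before the oral dose. Jugular blood was sampled serially from 0.25 to 21 h over 24 h, and heparinized plasma was prepared. Drug was assayed by HPLC/MS/MS (quantitation range 1–2000 ng/mL).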

[6] = system: Rattus norvegicus; assay: Dose normalized AUC in Sprague-Dawley rat at 10 mg/kg, po; format: ADME, organism-based; design: dose 10 mg/kg, route oral; conditions: in vivo; procedure, shortened: as §1
[7] = Terminal half life in dog; format: ADME, organism-based, Canis lupus familiaris; conditions: in vivo, read-out: beta t1/2 (converted)
[8] = system: Canis familiaris; assay: Dose normalized Cmax in po dosed dog; format: ADME, organism-based, Canis lupus familiaris; conditions: in vivo
[9] = system: Canis familiaris; assay: Dose normalized AUC in po dosed dog; format: ADME, organism-based, Canis lupus familiaris; conditions: in vivo
[10] = Plasma clearance in rhesus monkey; format: ADME, organism-based, Macaca mulatta
[11] = Volume of distribution in rhesus monkey; format: ADME, organism-based, Macaca mulatta; conditions: in vivo
[12] = system: Rhesus monkey; assay: Dose normalized AUC in po dosed rhesus monkey; format: ADME, organism-based, Macaca mulatta; conditions: in vivo
[13] = system: Homo sapiens; assay: Antidyslipedic activity in human assessed as decrease in free fatty acid level at 50 to 200 mg, po administered as a single dose measured after 8 hrs relative to placebo control; format: functional, organism-based
[14] = system: Homo sapiens; assay: Activation of GPR109a receptor in human assessed as PGD2 metabolite level in urine at 10 to >10 mg, po; format: functional, organism-based
[15] = AUC (0 to 12 hrs) in human at 150 mg, po BID administered on day 1 followed by 2-day wash out period after which dosing continued up to day 11 measured on day 1; format: ADME, organism-based; design: dose 150 mg, time < 12 hr, route oral; conditions: plasma
Procedure, shortened: (§2)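 Double-blind, placebo-controlled, randomized dose-escalation study in healthy male volunteers, six cohorts of eight (six active, two placebo). Oral dose on day 1, two-day washout, then dosing days 4–11; the 200 mg qd cohort was titrated over days 1–4. Venous blood taken predose and at 0.5–12 h on days 1, 4 and 11; plasma drug measured. τ 12 h (bid), 24 h (qd), 8 h (tid), 6 h (qid).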

[16] = AUC (0 to 8 hrs) in human at 150 mg, po TID administered on day 1 followed by 2-days wash out period after which dosing continued up to day 11 measured on day 4; format: ADME, organism-based; design: time < 8 hr, dose 150 mg, route oral; conditions: plasma; procedure, shortened: as §2
[17] = AUC (0 to 6 hrs) in human at 175 mg, po QID administered on day 1 followed by 2-days wash out period after which dosing continued up to day 11 measured on day 11; format: ADME, organism-based; design: time < 6 hr, dose 175 mg, route oral; conditions: plasma; procedure, shortened: as §2
[18] = Tmax in human at titreated po dose administered from day 1 to 4 followed by 200 mg, po QD administered up to day 11 measured on day 11; format: ADME, organism-based; conditions: in vivo
Procedure, shortened: (§3)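 Double-blind, placebo-controlled, randomized multiple oral dose study in healthy male volunteers (cohorts of eight; six active, two placebo). Dose given on day 1, then a two-day washout, then dosing days 4–11; for the QD arm, subjects were titrated over days 1–4. Venous plasma sampled predose and 0.5, 1, 1.5, 2, 4, 6, 8, 10, 12 h postdose on days 1, 4 and 11. Tmax reported as median (min–max).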

[19] = Tmax in human at 175 mg, po QID administered on day 1 followed by 2-days wash out period after which dosing continued up to day 11 measured on day 4; format: ADME, organism-based; conditions: in vivo; procedure, shortened: as §3
[20] = Apparent half life in human at 100 mg, po BID administered on day 1 followed by 2-day wash out period after which dosing continued up to day 11 measured on day 11; format: ADME, organism-based; conditions: in vivo, read-out: t1/2(app) (converted); procedure, shortened: as §2
[21] = system: Homo sapiens; assay: Antidyslipidemic activity in human assessed as decrease in free fatty acid level 175 mg, po QID administered on day 1 followed by 2-days wash out period after which dosing continued up to day 11 measured on day 4 and 11; format: functional, organism-based
Procedure, shortened: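 Healthy male volunteers in a randomized, double-blind, placebo-controlled multiple-dose study, six active and two placebo subjects per cohort. Oral dosing on day 1, two-day washout, then days 4–11, with titration over days 1–4 for the qd arm.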

[22] = system: Homo sapiens; assay: Toxicity in human assessed as occurrence of flushing at 10 to >10 mg administered for 1 to 2 days as divided dose; format: organism-based; conditions: in vivo
Procedure, shortened: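 Healthy volunteers scored subject-reported flushing with a flushing symptoms questionnaire after single oral doses and during repeat divided daily dosing.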

[23] = system: Homo sapiens; assay: Toxicity in dyslipedimc patient assessed as flushing at 150 mg administered TID during four week study; format: organism-based; conditions: in vivo
[24] = Cmax in human at 150 mg, po BID administered on day 1 followed by 2-day wash out period after which dosing continued up to day 11 measured on day 4; format: ADME, organism-based; design: dose 150 mg, route oral; conditions: in vivo
Procedure, shortened: (§4)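 Healthy male volunteers took part in a double-blind, randomized, placebo-controlled dose-escalation study, with cohorts of 8 (6 on drug, 2 on placebo). Each subject got an oral dose on day 1, then a 2-day washout, then dosing on days 4–11. The 200 mg qd group was titrated over days 1–4. Venous plasma was sampled predose and 0.5–12 h postdose on days 1, 4 and 11, and predose on days 5–10 for troughs.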

[25] = Cmax in human at 150 mg, po TID administered on day 1 followed by 2-days wash out period after which dosing continued up to day 11 measured on day 4; format: ADME, organism-based; design: dose 150 mg, route oral; conditions: in vivo; procedure, shortened: as §4
[26] = Cmin in human at 50 mg, po BID administered on day 1 followed by 2-day wash out period after which dosing continued up to day 11 measured on day 11 at 12 hrs; format: ADME, organism-based; conditions: in vivo, read-out: Cmin; procedure, shortened: as §4
[27] = Cmin in human at 175 mg, po QID administered on day 1 followed by 2-days wash out period after which dosing continued up to day 11 measured on day 1 at 6 hrs; format: ADME, organism-based; conditions: in vivo, read-out: Cmin; procedure, shortened: as §4
[28] = Tmax in human at 50 mg, po BID administered on day 1 followed by 2-day wash out period after which dosing continued up to day 11 measured on day 1; format: ADME, organism-based; conditions: in vivo; procedure, shortened: as §3
[29] = Tmax in human at 100 mg, po BID administered on day 1 followed by 2-day wash out period after which dosing continued up to day 11 measured on day 1; format: ADME, organism-based; conditions: in vivo; procedure, shortened: as §4

O=C(O)c1n[nH]c2c1C[C@H]1C[C@@H]21
Activity [1]: 90% | clearance [2]: 0.6 L/h/kg | Vd [3]: 0.75 L/kg | Vd [4]: 0.53 L/kg | half-life [5]: 2.4 h | AUC/dose [6]: 5.1 µM·kg·h/mg | half-life [7]: 3.4 h | Cmax/dose [8]: 17.5 µM·kg/mg | AUC/dose [9]: 33.3 µM·kg·h/mg | clearance [10]: 0.306 L/h/kg | Vd [11]: 0.21 L/kg | AUC/dose [12]: 8.5 µM·kg·h/mg | Activity [13]: inactive | Activity [14]: Active | AUC at 12 h [15]: 97.7 nM·h | AUC at 8 h [16]: 88.5 nM·h | AUC at 6 h [17]: 123 nM·h | Tmax [18]: 1.25 h | Tmax [19]: 1 h | half-life [20]: 2.2 h | Activity [21]: Active | Activity [22]: Non-toxic | Activity [23]: Non-toxic | Cmax [24]: 31.7 nM | Cmax [25]: 52.6 nM | concentration at 12 h [26]: 0.045 nM | concentration at 6 h [27]: 4.01 nM | Tmax [28]: 1 h | Tmax [29]: 1 h
